{
  "source": "paper PMC6140336",
  "about": "(Cell, 2018)",
  "key": {"[1]": {"tested_on": "SKW3 T cells expressing TCR55", "test": "pERK1/2 phospho-flow cytometry, TCR55 cells", "format": "cell-based, human", "details": "peptide-pulsed KG-1 cells or OKT3, 15 minutes, result in words"}, "[2]": {"tested_on": "SKW3 T cells expressing TCR589", "test": "pERK1/2 phospho-flow cytometry, TCR589 cells", "format": "cell-based, human", "details": "peptide-pulsed KG-1 cells or OKT3, 15 minutes, result in words", "summary_of_the_method": "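SKW3 cells were rested overnight. Peptide-pulsed KG-1 cells (2 h) were washed and mixed 1:1 with them (125,000 each), then co-cultured 15 min at 37 °C. Cells were fixed in 4% PFA then Cytofix (30 min, 37 °C), permeabilised in ice-cold methanol or Perm Buffer III, and stained 1 h at RT with anti-pERK1/2 (1:50) and anti-CD3. Mean pERK MFI of CD3+ cells by flow. Biological and technical triplicates.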"}, "[3]": {"tested_on": "TCR55-transduced 58−/− T cells", "test": "IL-2 ELISA, TCR55-transduced cell line", "format": "cell-based, murine", "details": "peptide-pulsed KG-1 APCs or OKT3, 24 hrs, result in words", "summary_of_the_method": "(§1)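 58−/− cells carrying the TCR were rested overnight in complete RPMI. KG-1 APCs were pulsed with peptide for 2 h or overnight at 37 °C, washed, and mixed 1:1 with the T cells for 24 hrs at 37 °C. Secreted mouse IL-2 was measured by sandwich ELISA (avidin-HRP, TMB, H3PO4 stop) read at 450 and 570 nm. Biological and technical triplicates.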"}, "[4]": {"tested_on": "TCR589-transduced 58−/− T cells", "test": "IL-2 ELISA, TCR589-transduced cell line", "format": "cell-based, murine", "details": "peptide-pulsed KG-1 APCs or OKT3, 24 hrs, result in words", "summary_of_the_method": "as §1"}},
  "data": [
    {"substance": "OKT3: anti-CD3 antibody (clone OKT3), non-specific TCR stimulus", "values": [
      {"measurement": "ERK1/2 phosphorylation (pERK)", "setting": "[1]", "value": "robust ERK1/2 phosphorylation"},
      {"measurement": "ERK1/2 phosphorylation (pERK)", "setting": "[2]", "value": "robust ERK1/2 phosphorylation"},
      {"measurement": "IL-2 secretion", "setting": "[3]", "value": "responded similarly"},
      {"measurement": "IL-2 secretion", "setting": "[4]", "value": "responded similarly"}
    ]}
  ]
}
